Measured values as given in ChEMBL document CHEMBL4229342, “Synthesis of novel proxyphylline derivatives with dual Anti-Candida albicans and anticancer activity” (Eur J Med Chem, 2018).

How the values were obtained:
Type in all cases: functional
Candida albicans [1] = assay: Growth inhibition of Candida albicans ATCC 90028 at 0.25 ug/ml incubated for 18 hrs at 35 degC by broth microdilution method relative to control; details: ATCC 90028, 18 h, read-out: GI
Candida albicans [2] = assay: Growth inhibition of Candida albicans ATCC 90028 at 16 ug/ml incubated for 18 hrs at 35 degC by broth microdilution method relative to control; details: ATCC 90028, 18 h, read-out: GI
CCRF-CEM [3] = assay: Antiproliferative activity against human CCRF-CEM cells assessed as cell viability at 100 uM after 72 hrs by MTT assay; details: read-out: Activity
Method in brief: (§1)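 MTT viability assay in CCRF-CEM and MCF-7 cells after 72 h exposure at 25, 50, 100 and 200 µM. Results are relative to control cells without inhibitor in 0.5% DMSO. Done in triplicate; values are means ± SD of three independent experiments.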

MCF7 [4] = assay: Antiproliferative activity against human MCF7 cells assessed as cell viability at 50 uM after 72 hrs by MTT assay; details: MCF7, 72 h, read-out: Activity; method in brief: as §1
Candida albicans [5] = assay: Growth inhibition of Candida albicans ATCC 90028 at 4 ug/ml incubated for 18 hrs at 35 degC by broth microdilution method relative to control; details: ATCC 90028, 18 h, read-out: GI
CCRF-CEM [6] = assay: Antiproliferative activity against human CCRF-CEM cells assessed as cell viability at 25 uM after 72 hrs by MTT assay; details: read-out: Activity; method in brief: as §1
Candida albicans [7] = assay: Growth inhibition of Candida albicans ATCC 90028 at 16 ug/ml incubated for 48 hrs at 35 degC by broth microdilution method relative to control; details: ATCC 90028, 48 h, read-out: GI
Candida albicans [8] = assay: Growth inhibition of Candida albicans ATCC 90028 at 0.125 ug/ml incubated for 18 hrs at 35 degC by broth microdilution method relative to control; details: ATCC 90028, 18 h, read-out: GI
Candida albicans [9] = assay: Fungicidal activity against Candida albicans ATCC 90028 assessed as log reduction in cell viability at 16 ug/ml after 48 hrs at 35 degC
Method in brief: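 MFC assay on C. albicans ATCC 90028 following M27-A3, at the molar equivalent of 16 µg/mL. CFU of treated cells were compared with CFU of the untreated inoculum. Activity is given as lg R = lg CFU/mL control − lg CFU/mL treated, and lg R ≥3 was defined as fungicidal. Values are means of two independent experiments.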

Candida albicans [10] = assay: Growth inhibition of Candida albicans ATCC 90028 at 8 ug/ml incubated for 48 hrs at 35 degC by broth microdilution method relative to control; details: ATCC 90028, 48 h, read-out: GI
MCF7 [11] = assay: Antiproliferative activity against human MCF7 cells assessed as cell viability at 100 uM after 72 hrs by MTT assay; details: MCF7, 72 h, read-out: Activity; method in brief: as §1
CCRF-CEM [12] = assay: Antiproliferative activity against human CCRF-CEM cells assessed as cell viability at 200 uM after 72 hrs by MTT assay; details: read-out: Activity; method in brief: as §1
Candida albicans [13] = assay: Growth inhibition of Candida albicans ATCC 90028 at 0.5 ug/ml incubated for 18 hrs at 35 degC by broth microdilution method relative to control; details: ATCC 90028, 18 h, read-out: GI
Candida albicans [14] = assay: Growth inhibition of Candida albicans ATCC 90028 at 0.125 ug/ml incubated for 4 hrs at 35 degC by broth microdilution method relative to control; details: ATCC 90028, 4 h, read-out: GI
Candida albicans [15] = assay: Growth inhibition of Candida albicans ATCC 90028 at 2 ug/ml incubated for 4 hrs at 35 degC by broth microdilution method relative to control; details: ATCC 90028, 4 h, read-out: GI
MCF7 [16] = assay: Antiproliferative activity against human MCF7 cells assessed as cell viability at 200 uM after 72 hrs by MTT assay; details: MCF7, 72 h, read-out: Activity; method in brief: as §1
Candida albicans [17] = assay: Growth inhibition of Candida albicans ATCC 90028 at 0.0625 ug/ml incubated for 18 hrs at 35 degC by broth microdilution method relative to control; details: ATCC 90028, 18 h, read-out: GI
Candida albicans [18] = assay: Growth inhibition of Candida albicans ATCC 90028 at 0.25 ug/ml incubated for 4 hrs at 35 degC by broth microdilution method relative to control; details: ATCC 90028, 4 h, read-out: GI
CCRF-CEM [19] = assay: Antiproliferative activity against human CCRF-CEM cells assessed as cell viability at 50 uM after 72 hrs by MTT assay; details: read-out: Activity; method in brief: as §1
Candida albicans [20] = assay: Growth inhibition of Candida albicans ATCC 90028 at 2 ug/ml incubated for 18 hrs at 35 degC by broth microdilution method relative to control; details: ATCC 90028, 18 h, read-out: GI
Candida albicans [21] = assay: Growth inhibition of Candida albicans ATCC 90028 at 0.0625 ug/ml incubated for 4 hrs at 35 degC by broth microdilution method relative to control; details: ATCC 90028, 4 h, read-out: GI
Candida albicans [22] = assay: Growth inhibition of Candida albicans ATCC 90028 at 0.5 ug/ml incubated for 4 hrs at 35 degC by broth microdilution method relative to control; details: ATCC 90028, 4 h, read-out: GI
Candida albicans [23] = assay: Growth inhibition of Candida albicans ATCC 90028 at 0.0313 ug/ml incubated for 18 hrs at 35 degC by broth microdilution method relative to control; details: ATCC 90028, 18 h, read-out: GI
Candida albicans [24] = assay: Growth inhibition of Candida albicans ATCC 90028 at 8 ug/ml incubated for 4 hrs at 35 degC by broth microdilution method relative to control; details: ATCC 90028, 4 h, read-out: GI
MCF7 [25] = assay: Antiproliferative activity against human MCF7 cells assessed as cell viability at 25 uM after 72 hrs by MTT assay; details: MCF7, 72 h, read-out: Activity; method in brief: as §1
Candida albicans [26] = assay: Growth inhibition of Candida albicans ATCC 90028 at 1 ug/ml incubated for 4 hrs at 35 degC by broth microdilution method relative to control; details: ATCC 90028, 4 h, read-out: GI
Candida albicans [27] = assay: Growth inhibition of Candida albicans ATCC 90028 at 1 ug/ml incubated for 18 hrs at 35 degC by broth microdilution method relative to control; details: ATCC 90028, 18 h, read-out: GI
Candida albicans [28] = assay: Growth inhibition of Candida albicans ATCC 90028 at 0.0313 ug/ml incubated for 4 hrs at 35 degC by broth microdilution method relative to control; details: ATCC 90028, 4 h, read-out: GI
Candida albicans [29] = assay: Growth inhibition of Candida albicans ATCC 90028 at 8 ug/ml incubated for 18 hrs at 35 degC by broth microdilution method relative to control; details: ATCC 90028, 18 h, read-out: GI

Structure (SMILES) | inhibition of growth at 0.25 µg/mL (Candida albicans [1]) [%] | inhibition of growth at 16 µg/mL (Candida albicans [2]) [%] | viability at 100 µM (CCRF-CEM [3]) [%] | viability at 50 µM (MCF7 [4]) [%] | inhibition of growth at 4 µg/mL (Candida albicans [5]) [%] | viability at 25 µM (CCRF-CEM [6]) [%] | inhibition of growth at 16 µg/mL (Candida albicans [7]) [%] | inhibition of growth at 0.125 µg/mL (Candida albicans [8]) [%] | log(activity) (Candida albicans [9]) | inhibition of growth at 8 µg/mL (Candida albicans [10]) [%] | viability at 100 µM (MCF7 [11]) [%] | viability at 200 µM (CCRF-CEM [12]) [%] | inhibition of growth at 0.5 µg/mL (Candida albicans [13]) [%] | inhibition of growth at 0.125 µg/mL (Candida albicans [14]) [%] | inhibition of growth at 2 µg/mL (Candida albicans [15]) [%] | viability at 200 µM (MCF7 [16]) [%] | inhibition of growth at 0.0625 µg/mL (Candida albicans [17]) [%] | inhibition of growth at 0.25 µg/mL (Candida albicans [18]) [%] | viability at 50 µM (CCRF-CEM [19]) [%] | inhibition of growth at 2 µg/mL (Candida albicans [20]) [%] | further results
COC(C(=O)OC(C)Cn1cnc2c1c(=O)n(C)c(=O)n2C)c1cccc2ccccc12 (stereo unspecified) | 99.9 | 99.8 | 51.4 | 87.7 | 99.5 | 96.6 | 99.4 | 100 | 0.5 | 99.6 | 83.3 | 34.6 | 100 | 100 | 99.3 | 76.9 | 100 | 98.9 | 87.9 | 99.9 | inhibition of growth at 0.0625 µg/mL (Candida albicans [21]): 100%; inhibition of growth at 0.5 µg/mL (Candida albicans [22]): 99.1%; inhibition of growth at 0.0313 µg/mL (Candida albicans [23]): 100%; inhibition of growth at 8 µg/mL (Candida albicans [24]): 99%; viability at 25 µM (MCF7 [25]): 92.6%; inhibition of growth at 1 µg/mL (Candida albicans [26]): 99.3%; inhibition of growth at 1 µg/mL (Candida albicans [27]): 100%; inhibition of growth at 0.0313 µg/mL (Candida albicans [28]): 99.5%; inhibition of growth at 8 µg/mL (Candida albicans [29]): 100%
CC(Cn1cnc2c1c(=O)n(C)c(=O)n2C)OC(=O)Nc1ccccc1 (stereo unspecified) | 100 | 100 | 53.5 | 83.6 | 99.7 | 78.9 | 99.1 | 100 | 0.6 | 99.2 | 84.7 | 38.5 | 100 | 99.3 | 99.4 | 81 | 100 | 99.2 | 73.1 | 100 | inhibition of growth at 0.0625 µg/mL (Candida albicans [21]): 99.3%; inhibition of growth at 0.5 µg/mL (Candida albicans [22]): 99.2%; inhibition of growth at 0.0313 µg/mL (Candida albicans [23]): 100%; inhibition of growth at 8 µg/mL (Candida albicans [24]): 99.2%; viability at 25 µM (MCF7 [25]): 91.9%; inhibition of growth at 1 µg/mL (Candida albicans [26]): 99.3%; inhibition of growth at 1 µg/mL (Candida albicans [27]): 99.9%; inhibition of growth at 0.0313 µg/mL (Candida albicans [28]): 99.4%; inhibition of growth at 8 µg/mL (Candida albicans [29]): 99.9%
CC(Cn1cnc2c1c(=O)n(C)c(=O)n2C)OCc1cn(-c2cccc3ccccc23)nn1 (stereo unspecified) | 99.8 | 99.6 | 34.2 | 91.9 | 99.8 | 90 | 99.1 | 100 | 0.5 | 99.6 | 93.3 | 4.1 | 99.7 | 99.7 | 99.2 | 77 | 100 | 99.5 | 67.7 | 99.8 | inhibition of growth at 0.0625 µg/mL (Candida albicans [21]): 99.8%; inhibition of growth at 0.5 µg/mL (Candida albicans [22]): 99.3%; inhibition of growth at 0.0313 µg/mL (Candida albicans [23]): 99.9%; inhibition of growth at 8 µg/mL (Candida albicans [24]): 99.6%; viability at 25 µM (MCF7 [25]): 93.5%; inhibition of growth at 1 µg/mL (Candida albicans [26]): 99.5%; inhibition of growth at 1 µg/mL (Candida albicans [27]): 99.7%; inhibition of growth at 0.0313 µg/mL (Candida albicans [28]): 99.1%; inhibition of growth at 8 µg/mL (Candida albicans [29]): 99.9%
COC(C(=O)OC(C)Cn1cnc2c1c(=O)n(C)c(=O)n2C)c1ccc(C(C)(C)C)cc1 (stereo unspecified) | 100 | 99.8 | 28.6 | 79.5 | 99.9 | 75.8 | 99.2 | 100 | 0.2 | 99.7 | 63.5 | 0 | 99.7 | 99.2 | 99.2 | 35 | 99.9 | 99.3 | 55.3 | 99.9 | inhibition of growth at 0.0625 µg/mL (Candida albicans [21]): 99%; inhibition of growth at 0.5 µg/mL (Candida albicans [22]): 98.9%; inhibition of growth at 0.0313 µg/mL (Candida albicans [23]): 99.8%; inhibition of growth at 8 µg/mL (Candida albicans [24]): 99.5%; viability at 25 µM (MCF7 [25]): 82.2%; inhibition of growth at 1 µg/mL (Candida albicans [26]): 99.4%; inhibition of growth at 1 µg/mL (Candida albicans [27]): 99.8%; inhibition of growth at 0.0313 µg/mL (Candida albicans [28]): 99.4%; inhibition of growth at 8 µg/mL (Candida albicans [29]): 100%
